Activity calls are given as the source filed them. The rule behind the calls is not given here.
Experiments:
16HBE14o- = assay: Cytotoxicity against human 16HBE14o- cells assessed as cell viability incubated for 48 hrs by MTT assay; type: cell-based; conditions: 36 h, in the assay text read “36 hrs” for “48 hrs”
In short: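 Cells were plated and grown 48 h at 37 °C, 5% CO2, in DMEM with 10% FBS. They were then given graded ligand concentrations for 36 h and treated with MTT (5 mg/ml) for 4 h in the dark. Formazan was dissolved in DMSO and absorbance read at 577 nm. IC50 was taken from a sigmoidal dose–response fit; three independent experiments.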

PC-3 = assay: Antiproliferative activity against human PC-3 cells assessed as reduction in cell viability […] by MTT assay; type: functional, cell-based
[1] = system: Quadruplex DNA [UNDEFINED MUTATION]; assay: Binding affinity to telomeric Htg24 G-quadruplex DNA G21T mutant (unknown origin) assessed as strong fluorescence signal at 5 uM under pH condition 7.4 by fluorescence titration analysis; type: nucleic-acid assay; conditions: Homo sapiens
In short: (§1)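 Ligand held at 5 μM and mixed with each Htg24 point mutant in Tris-HCl buffer containing 60 mM KCl, pH 7.4. Fluorescence was read, and the signal change was computed as (F mutant − F wild type)/F wild type.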

Quadruplex DNA [2] = assay: Binding affinity to telomeric Htg24 G-quadruplex DNA (unknown origin) assessed as fluorescence quantum yield by fluorescence spectrophotometric method; type: nucleic-acid assay
In short: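 Fluorescence quantum yield determined against fluorescein (Φ = 0.95) in 1% NaOH ethanol. Five increasing ligand concentrations added to fixed DNA, with absorbance and emission recorded for each.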

Quadruplex DNA [3] = assay: Binding affinity to G4 quadruplex DNA in human U87 cells assessed as increase in BG4-induced fluorescence signal at 5 uM incubated for 30 mins by immunofluorescence based confocal microscopic analysis; type: cell-based
In short: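 U87 cells fixed in 4% paraformaldehyde for 15 min, permeabilized with 0.1% Triton X-100 at 37 °C for 30 min, blocked with 5% goat serum for 3 h. BG4 antibody 3 h at 37 °C, then DyLight 405 anti-mouse IgG 3 h at 37 °C, then ligand 5 μM for 30 min. Confocal imaging for co-localization.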

DNA = assay: Binding affinity to ds26 DNA (unknown origin) assessed as equilibrium binding constant at 5 uM at 25 degreeC by […]; type: nucleic-acid assay
In short: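 Fluorescence titration: ligand 5 μM in 10 mM Tris-HCl pH 7.4 with 60 mM KCl, nucleic acid added until saturation, 25 °C. Keq from nonlinear fit of F/F0 to an independent-site model.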

Quadruplex DNA [4] = assay: Binding affinity to G4 quadruplex DNA in human U87 cells assessed as decrease in fluorescence intensity at 5 uM in presence of 5 to 20 uM BRACO19 by DAPI staining based confocal laser microscopic analysis; type: cell-based
In short: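 Live U87 cells stained with ligand (5 μM) plus DAPI, with BRACO19 added at 0, 5, 10, 15 or 20 μM. Confocal imaging with excitation at 488 or 571 nm for the ligand and 402 nm for DAPI; nuclear spot fluorescence intensity scored.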

[5] = Drug uptake in nucleolus of human U87 cells assessed as imaging of G-quadruplex at 5 uM for 30 mins followed by co-staining with DAPI and measured after 10 mins by confocal laser fluorescence microscopic analysis; type: ADME, subcellular; conditions: u-87mg atcc, 40 min
In short: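 Live U87 cells were co-stained with ligand (5 μM, 30 min) and DAPI (1 μM, 10 min). Confocal imaging used excitation at 402 nm for DAPI and 488 or 571 nm for the ligand.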

[6] = system: Quadruplex DNA [UNDEFINED MUTATION]; assay: Effect on confirmation of telomeric Htg24 G-quadruplex DNA G16C mutant (unknown origin) assessed as parallel topology at 5 uM at pH 7.4 by circular dichroism analysis; type: nucleic-acid assay; conditions: Homo sapiens
In short: (§2)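 CD spectra recorded on G4-DNA and ligand, each at 5 μM, in 10 mM Tris-HCl, pH 7.4, with 60 mM KCl. Scan range 220–340 nm in a 1 mm quartz cuvette, 1 nm bandwidth and step, 0.5 s/point. Each spectrum is the average of three scans.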

[7] = system: Quadruplex DNA [UNDEFINED MUTATION]; assay: Effect on confirmation of telomeric Htg24 G-quadruplex DNA T18G mutant (unknown origin) assessed as hybrid topology at 5 uM at pH 7.4 by circular dichroism analysis; type: nucleic-acid assay; conditions: Homo sapiens; in short: as §2
Quadruplex DNA [8] = assay: Binding affinity to telomeric Htg24 G-quadruplex DNA (unknown origin) assessed as dissociation constant by isothermal titration calorimetric analysis; type: nucleic-acid assay
In short: (§3)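 ITC at 25 °C: DNA preannealed at 95 °C for 5 min, cooled and held at 4 °C overnight, in 25 mM KH2PO4, 60 mM KCl, pH 7.4, 0.5% DMSO. DNA 10 μM in cell, ligand 500 μM in syringe; 19 injections of 4 s, 150 s apart, 750 rpm stirring; blank heat subtracted before model fitting.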

[9] = system: Quadruplex DNA [UNDEFINED MUTATION]; assay: Effect on confirmation of telomeric Htg24 G-quadruplex DNA G22C mutant (unknown origin) assessed as hybrid topology at 5 uM at pH 7.4 by circular dichroism analysis; type: nucleic-acid assay; conditions: Homo sapiens; in short: as §2
[10] = system: Quadruplex DNA [UNDEFINED MUTATION]; assay: Binding affinity to telomeric Htg24 G-quadruplex DNA G5C mutant (unknown origin) assessed as negative fluorescence signal at 5 uM under pH condition 7.4 by fluorescence titration analysis; type: nucleic-acid assay; conditions: Homo sapiens; in short: as §1
[11] = system: Quadruplex DNA [UNDEFINED MUTATION]; assay: Binding affinity to telomeric Htg24 G-quadruplex DNA A20G mutant (unknown origin) assessed as negative fluorescence signal at 5 uM under pH condition 7.4 by fluorescence titration analysis; type: nucleic-acid assay; conditions: Homo sapiens
In short: (§4)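 Ligand 5 μM mixed with wild-type or point-mutant Htg24 in Tris-HCl buffer with 60 mM KCl; signal change calculated as (F mutant − F wild type)/F wild type.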

[12] = system: Quadruplex DNA [UNDEFINED MUTATION]; assay: Binding affinity to telomeric Htg24 G-quadruplex DNA G15A mutant (unknown origin) assessed as fluorescence signal at 5 uM under pH condition 7.4 by fluorescence titration analysis; type: nucleic-acid assay; conditions: Homo sapiens
HeLa = assay: Downregulation of hTERC mRNA expression in human HeLa cells at 5 to 20 uM by qRT-PCR analysis; type: functional, cell-based; conditions: dose 5-20 µM
In short: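 HeLa cells were treated with graded compound concentrations, then incubated 36 h. RNA was extracted with Trizol/chloroform, reverse transcribed and quantified by qRT-PCR. GAPDH served as internal control, with relative expression by the ΔΔCt method; three independent experiments, mean ± SD.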

[13] = system: Quadruplex DNA [UNDEFINED MUTATION]; assay: Binding affinity to telomeric Htg24 G-quadruplex DNA A14G mutant (unknown origin) assessed as negative fluorescence signal at 5 uM under pH condition 7.4 by fluorescence titration analysis; type: nucleic-acid assay; conditions: Homo sapiens; in short: as §4
[14] = system: Quadruplex DNA [UNDEFINED MUTATION]; assay: Binding affinity to telomeric Htg24 G-quadruplex DNA G22A mutant (unknown origin) assessed as negative fluorescence signal at 5 uM under pH condition 7.4 by fluorescence titration analysis; type: nucleic-acid assay; conditions: Homo sapiens; in short: as §1
Quadruplex DNA [15] = assay: Binding affinity to c-myc promoter G-quadruplex DNA Pu27 (unknown origin) assessed as dissociation constant by isothermal titration calorimetric analysis; type: nucleic-acid assay; in short: as §3
[16] = Drug uptake in nucleolus of human U87 cells assessed as disappearance of fluorescence signal at 5 uM for 30 mins co-stained with DAPI for 10 mins followed by treating with DNase and measured after 30 mins by confocal laser fluorescence microscopic analysis; type: ADME, subcellular; conditions: u-87mg atcc, 1.167 h, time 70 min
[17] = system: Quadruplex DNA [UNDEFINED MUTATION]; assay: Binding affinity to telomeric Htg24 G-quadruplex DNA G3A mutant (unknown origin) assessed as negative fluorescence signal at 5 uM under pH condition 7.4 by fluorescence titration analysis; type: nucleic-acid assay; conditions: Homo sapiens; in short: as §1

CN(C)c1ccc(/C=C/c2cc(/C=C3\Sc4ccccc4N3CCCN3CCOCC3)c3ccccc3[n+]2C)cc1.[I-]
IC50 (16HBE14o-): 52.3 µM | IC50 (PC-3): 12.8 µM | Activity [1]: Active | Activity (Quadruplex DNA [2]): 0.217 | Activity (Quadruplex DNA [3]): Active | Kb (DNA): 367000 M⁻¹ | Activity (Quadruplex DNA [4]): Active | Drug uptake [5]: Active | Activity [6]: Active | Activity [7]: Active | Kd (Quadruplex DNA [8]): 650 nM | Activity [9]: Active | Activity [10]: Active | Activity [11]: Active | Activity [12]: inactive | Activity (HeLa): Active | Activity [13]: Active | Activity [14]: Active | Kd (Quadruplex DNA [15]): 3.27 µM | Drug uptake [16]: Active | Activity [17]: Active

— ChEMBL document CHEMBL4834396, “Molecular Recognition and Imaging of Human Telomeric G-Quadruplex DNA in Live Cells: A Systematic Advancement of Thiazole Orange Scaffold To Enhance Binding Specificity and Inhibition of Gene Expression” (J Med Chem, 2021)
